Measurements from the M2OR odorant receptor database.

Columns and labels:
Settings in all cases: stereoisomer not certain
UniProt A2ATE5 = molecular target: T1, UniProt A2ATE5
T1 sequence (whole entry): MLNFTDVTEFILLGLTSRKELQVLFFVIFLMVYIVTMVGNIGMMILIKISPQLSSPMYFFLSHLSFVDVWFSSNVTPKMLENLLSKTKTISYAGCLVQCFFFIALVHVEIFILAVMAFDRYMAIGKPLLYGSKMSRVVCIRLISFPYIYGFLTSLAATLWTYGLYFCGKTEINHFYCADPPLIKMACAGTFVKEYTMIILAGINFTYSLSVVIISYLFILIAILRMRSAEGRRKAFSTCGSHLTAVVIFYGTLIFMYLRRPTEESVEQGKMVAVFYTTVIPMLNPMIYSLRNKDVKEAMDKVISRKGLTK
In short: (§1)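 Values were gathered from published papers (main text and supplementary material), with extra details requested from the original authors when needed, and checked for typos and inconsistencies. Each receptor–molecule pair is called responsive (active) if the original authors judged the measured signal statistically different from baseline, and non-responsive (inactive) otherwise. Assay methods varied by source, often transient mammalian cell-line luciferase assays. Recorded details include cell line, G-protein, co-transfected protein and tags.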

UniProt A2AVB0 = molecular target: T2, UniProt A2AVB0
T2 sequence (whole entry): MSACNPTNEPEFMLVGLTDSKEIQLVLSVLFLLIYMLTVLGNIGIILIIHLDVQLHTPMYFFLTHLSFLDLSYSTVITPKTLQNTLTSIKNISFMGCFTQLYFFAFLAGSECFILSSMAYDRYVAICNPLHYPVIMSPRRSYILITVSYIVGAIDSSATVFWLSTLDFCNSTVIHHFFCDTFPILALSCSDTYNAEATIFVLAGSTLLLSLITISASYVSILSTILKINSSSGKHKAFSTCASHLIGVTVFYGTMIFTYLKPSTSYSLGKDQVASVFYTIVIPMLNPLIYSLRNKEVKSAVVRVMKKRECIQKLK
In short: as §1

UniProt E9PVX1 = molecular target: T3, UniProt E9PVX1
T3 sequence (whole entry): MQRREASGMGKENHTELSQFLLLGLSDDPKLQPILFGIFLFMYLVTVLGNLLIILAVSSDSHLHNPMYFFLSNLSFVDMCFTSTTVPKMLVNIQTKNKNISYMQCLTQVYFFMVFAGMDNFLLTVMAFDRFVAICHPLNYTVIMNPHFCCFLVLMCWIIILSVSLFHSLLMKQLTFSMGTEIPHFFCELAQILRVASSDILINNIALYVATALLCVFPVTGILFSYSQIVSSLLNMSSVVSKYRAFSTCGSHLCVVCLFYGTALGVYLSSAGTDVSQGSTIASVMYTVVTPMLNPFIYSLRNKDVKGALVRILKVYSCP
In short: as §1

UniProt E9PZ66 = molecular target: T4, UniProt E9PZ66
T4 sequence (whole entry): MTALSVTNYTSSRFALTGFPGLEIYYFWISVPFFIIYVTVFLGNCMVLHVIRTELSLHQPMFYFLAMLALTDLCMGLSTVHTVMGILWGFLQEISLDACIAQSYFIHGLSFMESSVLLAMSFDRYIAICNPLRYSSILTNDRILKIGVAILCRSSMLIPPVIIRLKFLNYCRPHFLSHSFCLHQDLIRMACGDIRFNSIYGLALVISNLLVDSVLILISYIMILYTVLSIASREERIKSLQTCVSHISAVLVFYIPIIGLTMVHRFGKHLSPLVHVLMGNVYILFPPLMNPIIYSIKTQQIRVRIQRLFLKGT
In short: as §1

UniProt E9Q4X7 = molecular target: T5, UniProt E9Q4X7
T5 sequence (whole entry): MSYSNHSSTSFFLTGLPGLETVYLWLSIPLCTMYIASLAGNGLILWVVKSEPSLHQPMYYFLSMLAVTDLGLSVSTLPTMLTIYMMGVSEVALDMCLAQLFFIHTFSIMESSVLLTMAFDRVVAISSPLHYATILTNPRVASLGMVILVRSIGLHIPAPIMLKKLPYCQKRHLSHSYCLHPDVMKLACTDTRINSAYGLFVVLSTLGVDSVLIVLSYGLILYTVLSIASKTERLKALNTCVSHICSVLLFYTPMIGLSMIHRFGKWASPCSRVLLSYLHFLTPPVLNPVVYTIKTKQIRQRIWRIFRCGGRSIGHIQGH
In short: as §1

UniProt E9Q546 = molecular target: T6, UniProt E9Q546
T6 sequence (whole entry): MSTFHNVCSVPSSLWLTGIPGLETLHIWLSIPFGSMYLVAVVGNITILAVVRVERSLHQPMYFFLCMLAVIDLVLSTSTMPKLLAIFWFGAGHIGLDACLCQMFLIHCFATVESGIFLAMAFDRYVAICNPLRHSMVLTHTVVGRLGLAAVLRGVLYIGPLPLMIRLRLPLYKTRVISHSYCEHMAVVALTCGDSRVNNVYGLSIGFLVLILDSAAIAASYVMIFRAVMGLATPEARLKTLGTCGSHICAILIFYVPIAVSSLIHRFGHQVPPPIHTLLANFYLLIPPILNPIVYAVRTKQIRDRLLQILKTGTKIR
In short: as §1

UniProt E9Q6Z7 = molecular target: T7, UniProt E9Q6Z7
T7 sequence (whole entry): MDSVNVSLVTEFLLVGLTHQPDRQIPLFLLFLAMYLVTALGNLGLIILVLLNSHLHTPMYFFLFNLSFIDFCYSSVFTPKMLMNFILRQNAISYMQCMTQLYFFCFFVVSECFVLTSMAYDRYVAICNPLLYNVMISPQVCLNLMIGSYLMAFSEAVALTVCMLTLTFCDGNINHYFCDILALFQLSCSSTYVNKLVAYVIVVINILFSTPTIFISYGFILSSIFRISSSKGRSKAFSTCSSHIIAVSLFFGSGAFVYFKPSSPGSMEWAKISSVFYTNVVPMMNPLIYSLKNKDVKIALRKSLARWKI
In short: as §1

UniProt A2AVB5 = molecular target: T8, UniProt A2AVB5
T8 sequence (whole entry): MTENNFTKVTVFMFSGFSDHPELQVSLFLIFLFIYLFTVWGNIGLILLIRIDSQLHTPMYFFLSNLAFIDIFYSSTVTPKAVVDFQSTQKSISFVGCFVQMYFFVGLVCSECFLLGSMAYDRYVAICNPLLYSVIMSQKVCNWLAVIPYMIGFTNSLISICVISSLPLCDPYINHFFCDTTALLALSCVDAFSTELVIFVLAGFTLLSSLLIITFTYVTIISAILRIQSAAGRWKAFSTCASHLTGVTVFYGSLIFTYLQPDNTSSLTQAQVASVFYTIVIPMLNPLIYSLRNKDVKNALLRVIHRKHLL
In short: as §1

UniProt B2RVX8 = molecular target: T9, UniProt B2RVX8
T9 sequence (whole entry): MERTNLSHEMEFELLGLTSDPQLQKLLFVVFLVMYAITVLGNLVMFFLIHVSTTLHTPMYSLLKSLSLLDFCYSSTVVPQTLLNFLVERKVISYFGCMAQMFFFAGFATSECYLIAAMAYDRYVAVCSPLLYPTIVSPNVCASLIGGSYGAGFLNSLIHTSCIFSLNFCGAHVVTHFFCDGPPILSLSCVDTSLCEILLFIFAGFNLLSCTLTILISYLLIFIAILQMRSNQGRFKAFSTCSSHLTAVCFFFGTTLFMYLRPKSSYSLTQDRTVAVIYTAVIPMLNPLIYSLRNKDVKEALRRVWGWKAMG
In short: as §1

UniProt K7N609 = molecular target: T10, UniProt K7N609
T10 sequence (whole entry): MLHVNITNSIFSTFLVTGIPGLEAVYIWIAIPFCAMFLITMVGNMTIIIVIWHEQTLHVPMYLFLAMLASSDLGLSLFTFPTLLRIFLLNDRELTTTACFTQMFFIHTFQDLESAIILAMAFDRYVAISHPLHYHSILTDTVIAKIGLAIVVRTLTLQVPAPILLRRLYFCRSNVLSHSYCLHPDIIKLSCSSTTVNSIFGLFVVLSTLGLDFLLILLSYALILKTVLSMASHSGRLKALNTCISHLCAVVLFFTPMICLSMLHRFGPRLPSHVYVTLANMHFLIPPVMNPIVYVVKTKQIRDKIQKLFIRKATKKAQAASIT
In short: as §1

UniProt E1BM68 = molecular target: T11, UniProt E1BM68
T11 sequence (whole entry): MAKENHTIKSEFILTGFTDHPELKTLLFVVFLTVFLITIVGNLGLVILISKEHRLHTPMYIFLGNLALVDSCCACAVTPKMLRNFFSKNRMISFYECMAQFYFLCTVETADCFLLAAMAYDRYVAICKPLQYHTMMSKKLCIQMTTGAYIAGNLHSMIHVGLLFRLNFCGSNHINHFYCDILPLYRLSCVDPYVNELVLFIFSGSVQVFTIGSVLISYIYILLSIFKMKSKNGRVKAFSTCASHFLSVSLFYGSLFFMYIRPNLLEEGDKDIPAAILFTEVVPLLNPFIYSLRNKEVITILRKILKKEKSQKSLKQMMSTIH
In short: as §1

UniProt E9QAT7 = molecular target: T12, UniProt E9QAT7
T12 sequence (whole entry): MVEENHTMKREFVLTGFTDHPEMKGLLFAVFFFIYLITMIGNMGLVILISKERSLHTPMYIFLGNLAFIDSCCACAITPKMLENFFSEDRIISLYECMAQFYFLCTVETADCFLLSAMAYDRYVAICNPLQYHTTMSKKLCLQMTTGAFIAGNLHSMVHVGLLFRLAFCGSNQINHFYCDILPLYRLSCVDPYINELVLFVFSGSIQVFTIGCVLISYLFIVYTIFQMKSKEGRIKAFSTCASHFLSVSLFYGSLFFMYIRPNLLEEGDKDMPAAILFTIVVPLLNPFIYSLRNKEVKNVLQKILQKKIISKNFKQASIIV
In short: as §1

UniProt E9PX47 = molecular target: T13, UniProt E9PX47
T13 sequence (whole entry): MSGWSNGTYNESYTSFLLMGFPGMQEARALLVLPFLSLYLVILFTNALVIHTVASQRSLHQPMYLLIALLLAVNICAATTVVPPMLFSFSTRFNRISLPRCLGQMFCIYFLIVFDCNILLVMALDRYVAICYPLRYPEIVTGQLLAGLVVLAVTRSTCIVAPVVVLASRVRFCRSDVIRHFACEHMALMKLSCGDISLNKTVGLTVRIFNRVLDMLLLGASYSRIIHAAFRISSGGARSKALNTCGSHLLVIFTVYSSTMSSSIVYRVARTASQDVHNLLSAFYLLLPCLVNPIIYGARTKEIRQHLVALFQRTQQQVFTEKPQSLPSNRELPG
In short: as §1

UniProt E9PXN3 = molecular target: T14, UniProt E9PXN3
T14 sequence (whole entry): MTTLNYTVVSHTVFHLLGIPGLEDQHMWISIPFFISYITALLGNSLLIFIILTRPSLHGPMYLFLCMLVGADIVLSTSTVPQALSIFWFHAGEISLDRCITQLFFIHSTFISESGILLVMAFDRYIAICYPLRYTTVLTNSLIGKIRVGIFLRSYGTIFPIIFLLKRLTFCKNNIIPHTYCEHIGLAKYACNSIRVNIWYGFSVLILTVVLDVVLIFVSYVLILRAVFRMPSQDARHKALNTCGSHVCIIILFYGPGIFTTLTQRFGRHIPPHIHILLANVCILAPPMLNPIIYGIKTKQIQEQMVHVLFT
In short: as §1

Measured: odorant receptor agonist call

C1CCOC1
inactive: UniProt A2ATE5 | UniProt A2AVB0 | UniProt E9PVX1 | UniProt E9PZ66 | UniProt E9Q4X7 | UniProt E9Q546 | UniProt E9Q6Z7

CCC(C(=O)O)c1ccccc1 (centres undefined)
inactive: UniProt A2AVB5 | UniProt B2RVX8 | UniProt E9Q546 | UniProt K7N609

OCC=Cc1ccccc1
inactive: UniProt A2ATE5 | UniProt A2AVB0 | UniProt E9PVX1 | UniProt E9PZ66 | UniProt E9Q4X7 | UniProt E9Q546 | UniProt E9Q6Z7

CCCCCCCOC(=O)C(C)C
inactive: UniProt A2ATE5 | UniProt A2AVB0 | UniProt E9PVX1 | UniProt E9PZ66 | UniProt E9Q4X7 | UniProt E9Q546 | UniProt E9Q6Z7

CC1=NC(C)C(C)S1 (centres undefined)
active: UniProt E1BM68 | UniProt E9QAT7

C=CC(=C)CCC=C(C)CCC=C(C)C
inactive: UniProt A2ATE5 | UniProt A2AVB0 | UniProt E9PVX1 | UniProt E9PZ66 | UniProt E9Q4X7 | UniProt E9Q546 | UniProt E9Q6Z7

CCCC(C)=O
inactive: UniProt A2AVB5 | UniProt B2RVX8 | UniProt E9PX47 | UniProt E9PXN3 | UniProt E9Q546 | UniProt K7N609

CCCCCCCCCC=CC=O
inactive: UniProt A2ATE5 | UniProt A2AVB0 | UniProt E9PVX1 | UniProt E9PZ66 | UniProt E9Q4X7 | UniProt E9Q546 | UniProt E9Q6Z7

COC(OC)c1ccccc1
inactive: UniProt A2ATE5 | UniProt A2AVB0 | UniProt E9PVX1 | UniProt E9PZ66 | UniProt E9Q4X7 | UniProt E9Q546 | UniProt E9Q6Z7
